Reference: BindingDB's records for doi:10.1016/j.bmcl.2019.05.046 (Peking University, 2019)

Target: Neuronal acetylcholine receptor subunit alpha-7 (Homo sapiens, UniProt P36544)
Assay: Positive allosteric modulation activity at human alpha7 nAChR expressed in Xenopus laevis oocytes assessed as increase in acetylcholine-induced channel current by measuring acetylcholine EC50 at 10 uM at -90 mV holding potential preincubated for 2 mins followed by co-application with acetylcholine for 10 secs by two-electrode voltage clamp method (Rvb = 231.8 +/- 2 uM)
Method in brief: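 ACh concentration-response on α7-expressing Xenopus oocytes, run without compound or after 2 min preincubation with 10 μM compound. Peak currents were normalised to the current evoked by 100 μM ACh alone. Curves were fitted for Emax, ACh EC50 and Hill coefficient, n = 4 per point.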

Chain of Neuronal acetylcholine receptor subunit alpha-7 (P36544 whole entry): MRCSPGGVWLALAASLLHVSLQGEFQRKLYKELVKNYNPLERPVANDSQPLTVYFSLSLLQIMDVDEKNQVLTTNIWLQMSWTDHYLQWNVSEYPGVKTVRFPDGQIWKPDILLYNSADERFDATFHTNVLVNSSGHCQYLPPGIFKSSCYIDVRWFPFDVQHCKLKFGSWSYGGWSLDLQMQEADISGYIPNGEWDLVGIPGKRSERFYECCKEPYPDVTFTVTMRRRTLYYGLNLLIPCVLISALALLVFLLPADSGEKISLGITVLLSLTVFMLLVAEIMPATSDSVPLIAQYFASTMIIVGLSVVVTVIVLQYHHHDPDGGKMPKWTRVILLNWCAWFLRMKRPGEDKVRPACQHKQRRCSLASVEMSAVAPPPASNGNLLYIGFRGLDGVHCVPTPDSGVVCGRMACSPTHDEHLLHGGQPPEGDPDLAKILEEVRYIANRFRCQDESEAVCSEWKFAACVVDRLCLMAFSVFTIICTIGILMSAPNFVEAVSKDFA

- EC50: 258 µM
Compound: Cc1cc(-c2cnc(N)c(C(=O)Nc3c(C)cccc3Cl)c2)ccc1F
